The target of experiment [1] is T1, Amyloid-beta precursor protein (Homo sapiens, UniProt P05067). Nature of the experiment: Inhibition of self-induced aggregation amyloid beta (1 to 42) (unknown origin) assessed as reduction in fibril formation incubated for 24 hrs by Thioflavin T based fluorometric assay. A digest of the protocol:
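Aβ42 (20 µM) mixed with compound (0.1–100 µM), with or without Zn2+ (20 µM), in Tris-HCl pH 7.4, incubated at 37 °C for 24 h. ThT (5 µM) added, fluorescence read at ex 450/em 485 nm.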

Experiment [2] concerns the target T1, Amyloid-beta precursor protein. Nature of the experiment: Inhibition of self-induced amyloid beta (1 to 42) (unknown origin) aggregation assessed as decrease in negative band ellipticity and shift around 230 nm resulting in inhibition of beta-sheets formation at 80 uM incubated for 24 hrs by circular dichroism spectroscopy. A digest of the protocol: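 CD spectra taken on Aβ42 (40 µM). Metal ion (ZnCl2 or CuCl2, 40 µM) was preincubated 5 min at room temperature where present, then compound (80 µM) was added and incubated at 37 °C for 24 h. Spectra recorded 190–270 nm in a 1.0 cm quartz cell, bandwidth 0.1 nm, response time 10 s.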

The subject of experiment [3] is Mus musculus. Put plainly: Cognitive enhancing effect in APP/PS1 double mutant-transgenic C57BL/6 mouse model assessed as effect on escape latency time at 1 mg/kg, iv measured on day 5 by Morris water maze test (reference value: 50.08 +/- 17.95 sec). As to conditions: time 5 day. The class given is functional.
For experiment [4], the system named is Caenorhabditis elegans. Nature of the experiment: Protection against oligomycin-induced mitochondrial stress in Caenorhabditis elegans CL4176 assessed as effect oxygen consumption rate at 100 uM after 48 hrs by seahorse XFe24 analyser based assay.
Experiment [5] relates to Caenorhabditis elegans. Put plainly: Antioxidant activity in Caenorhabditis elegans CL4176 assessed as effect on juglone-induced ROS level by measuring relative fluorescence intensity at 100 uM and 15 to 25 degreeC after 48 hrs by H2DCF-DA probe based fluorescence assay ( Rvb = 74.23 %). The experiment is classed as functional.
The test system of experiment [6] is Caenorhabditis elegans. Nature of the experiment: Upregulation of hsp-16.2 mRNA expression in Caenorhabditis elegans CL4176 at 50 uM by qRT-PCR analysis relative to control. The experiment is classed as functional. The method, boiled down:
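CL4176 worms treated with compound at 25 °C for 48 h (50, 100 µM for amy-1). RNA extracted with Trizol, cDNA made, EvaGreen qRT-PCR run for 40 cycles (95 °C 5 s, 60 °C 5 s). Normalized to ama-1 by the 2^−ΔΔCt method. Three independent preparations, samples in triplicate.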

SMILES strings stand for the structures. Activity calls are given as the source filed them. The calls are words filed in the database; no cut-off is given here.

T1 sequence (P05067 whole entry): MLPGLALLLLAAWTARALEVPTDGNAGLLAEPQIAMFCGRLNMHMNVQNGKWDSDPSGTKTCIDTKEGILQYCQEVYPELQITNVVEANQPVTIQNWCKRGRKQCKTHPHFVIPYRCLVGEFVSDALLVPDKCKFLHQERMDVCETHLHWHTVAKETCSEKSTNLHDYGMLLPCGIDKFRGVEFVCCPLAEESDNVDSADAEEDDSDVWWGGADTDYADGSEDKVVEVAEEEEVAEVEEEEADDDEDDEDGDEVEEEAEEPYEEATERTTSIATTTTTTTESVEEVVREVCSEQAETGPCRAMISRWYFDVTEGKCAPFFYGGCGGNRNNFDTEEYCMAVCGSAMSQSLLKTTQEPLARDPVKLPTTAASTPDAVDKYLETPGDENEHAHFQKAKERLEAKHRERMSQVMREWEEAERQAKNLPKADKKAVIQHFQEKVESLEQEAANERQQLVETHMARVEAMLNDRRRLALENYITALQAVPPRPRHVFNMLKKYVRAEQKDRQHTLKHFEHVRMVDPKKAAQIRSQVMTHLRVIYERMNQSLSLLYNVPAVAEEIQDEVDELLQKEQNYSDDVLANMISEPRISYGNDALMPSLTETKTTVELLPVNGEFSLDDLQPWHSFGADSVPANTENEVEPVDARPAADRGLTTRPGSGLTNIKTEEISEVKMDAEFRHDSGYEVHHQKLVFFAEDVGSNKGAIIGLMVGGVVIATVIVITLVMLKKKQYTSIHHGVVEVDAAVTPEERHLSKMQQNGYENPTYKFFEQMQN

For the compound `Oc1cc(CN(Cc2ccccn2)Cc2ccccn2)cc(C[P+](c2ccccc2)(c2ccccc2)c2ccccc2)c1.[Br-]`, in experiment [1], the IC50 was found to be 12.5 µM and the inhibition result is “Dose-dependent effect”. For the same compound, in experiment [2], the inhibition entry was “Active”. Besides, the Time in experiment [3] was 34.25 s. In experiment [4], the result was Active. For the same compound, in experiment [5], the Activity is listed as 28.14%. Besides, the fold change (FC) in experiment [6] was 2.15.

Source of the values: ChEMBL document CHEMBL4665634, “Inhibiting Aβ toxicity in Alzheimer's disease by a pyridine amine derivative” (Eur J Med Chem, 2019).
